Assay results gathered from unrelated publications.
Each line is one published result; the experiments were not run side by side.
Cell line: HeLa
Read-out: cell growth or viability

`CCn1c(=O)c(-c2cc[nH]n2)cc2c(C)nc(N)nc21` has a CC50 of 13.6 µM (MTT).
`c1cc(N2CCCC2)ccc1-c1cc2ncc(OCC3CCNCC3)nc2cc1-c1ccc(N2CCCC2)cc1` gave an EC50 of > 30 µM (XTT; 7 days).
The CC50 of `CCN(CC)CCCC(C)Nc1ccnc2cc(Cl)ccc12` (stereo not drawn) is reported as > 100 µg/mL (MTT; 48 h).
The CC50 of `Nc1nc2c(ncn2COCCO)c(=O)[nH]1` is reported as 355 µM (MTT; 48 h).
With `Fc1ccc(Oc2ccc(Nc3ccc4ncc(OCC5CCNCC5)nc4c3)cc2)cc1` the EC50 was > 30 µM (XTT; 7 days).
`CC(C)n1ncc2c(C(=O)NCC3(C)CNC3)cc(C3CC3)nc21` gave a viability of 101% (neutral red; 0.33 µM).
`c1cc(-c2cc3ncc(OCC4CCNCC4)nc3cc2-c2cccc(N3CCCCC3)c2)cc(N2CCCCC2)c1` gave an EC50 of 24.2 µM (XTT; 7 days).
For `CC[C@H](CC[C@@H](C)[C@H]1CC[C@H]2[C@@H]3CC=C4C[C@@H](O)CC[C@]4(C)[C@H]3CC[C@]12C)C(C)C`, the CC50 was > 100 µg/mL (MTT; 48 h).
`NC(=O)c1ncn([C@@H]2O[C@H](CO)[C@@H](O)[C@H]2O)n1` has a CC50 of 115 µM (MTT).
